Experimental data as given in paper PMC9476936 (ACS Pharmacology & Translational Science, 2021).
Where two headings read alike, the source gives them in different places.

Legend:
ABCB1 = details: cited from earlier work
human ABCB1 [1] = molecular target: T1, human ABCB1 (Homo sapiens, UniProt P08183); type: biochemical
human ABCB1 [2] = molecular target: T1, human ABCB1; type: biochemical; remark: listed apart in the source
human ABCB1 [3] = molecular target: T1, human ABCB1; type: biochemical; remark: listed apart in the source
human ABCG2 [4] = molecular target: T2, human ABCG2 (Homo sapiens, UniProt Q9UNQ0); type: biochemical
T2 sequence (Q9UNQ0 1-655): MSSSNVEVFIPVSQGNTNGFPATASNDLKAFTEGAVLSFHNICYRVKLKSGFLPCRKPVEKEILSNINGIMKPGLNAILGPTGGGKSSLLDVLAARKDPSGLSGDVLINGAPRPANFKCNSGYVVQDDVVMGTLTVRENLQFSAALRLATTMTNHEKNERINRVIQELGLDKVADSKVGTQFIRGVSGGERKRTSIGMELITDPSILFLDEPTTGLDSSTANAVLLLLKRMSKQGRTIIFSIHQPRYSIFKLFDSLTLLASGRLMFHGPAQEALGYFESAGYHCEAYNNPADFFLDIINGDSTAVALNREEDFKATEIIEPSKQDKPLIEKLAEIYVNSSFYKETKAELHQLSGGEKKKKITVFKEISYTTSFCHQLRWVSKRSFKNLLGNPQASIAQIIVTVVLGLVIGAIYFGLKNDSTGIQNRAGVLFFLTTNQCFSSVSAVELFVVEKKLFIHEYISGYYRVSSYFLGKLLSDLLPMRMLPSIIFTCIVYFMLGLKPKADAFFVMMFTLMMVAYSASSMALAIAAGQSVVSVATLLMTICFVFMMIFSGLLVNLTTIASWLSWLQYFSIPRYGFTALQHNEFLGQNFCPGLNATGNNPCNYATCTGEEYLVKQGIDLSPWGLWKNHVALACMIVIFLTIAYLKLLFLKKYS
Outline: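 Human ABCG2 (N-terminal His10) vesicles from baculovirus-infected High Five cells; 35 μg protein/50 μL in MES-Tris pH 6.8 buffer with 2 mM DTT. Photosensitizer (0–20 μM) added at 37 °C for 3 min, then 690 nm light (0–5 J/cm2, 50 mW/cm2). Fixed 0.5 J/cm2 for the dose series; fixed 2 μM for the fluence series. Denatured at 37 °C for 20 min, 7% Tris-acetate gel, 10 μg/lane, colloidal blue stain, densitometry.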

human ABCG2 [5] = molecular target: T2, human ABCG2; assay: Vanadate; type: biochemical; details: read-out: IC50 for ATPase activity of ABCG2; light activation (+hv) 690 nm, 0.05 J/cm2, 50 mW/cm2; membrane vesicles
human ABCB1 [6] = molecular target: T1, human ABCB1; type: biochemical; details: 2 μM BPD, 690 nm
[7] = 2 μM BPD, light fluence increased from 0 to 5 J/cm2
[8] = BPD 20 μM + light 690 nm, 5 J/cm2, 50 mW/cm2

T1 sequence (P08183 whole entry): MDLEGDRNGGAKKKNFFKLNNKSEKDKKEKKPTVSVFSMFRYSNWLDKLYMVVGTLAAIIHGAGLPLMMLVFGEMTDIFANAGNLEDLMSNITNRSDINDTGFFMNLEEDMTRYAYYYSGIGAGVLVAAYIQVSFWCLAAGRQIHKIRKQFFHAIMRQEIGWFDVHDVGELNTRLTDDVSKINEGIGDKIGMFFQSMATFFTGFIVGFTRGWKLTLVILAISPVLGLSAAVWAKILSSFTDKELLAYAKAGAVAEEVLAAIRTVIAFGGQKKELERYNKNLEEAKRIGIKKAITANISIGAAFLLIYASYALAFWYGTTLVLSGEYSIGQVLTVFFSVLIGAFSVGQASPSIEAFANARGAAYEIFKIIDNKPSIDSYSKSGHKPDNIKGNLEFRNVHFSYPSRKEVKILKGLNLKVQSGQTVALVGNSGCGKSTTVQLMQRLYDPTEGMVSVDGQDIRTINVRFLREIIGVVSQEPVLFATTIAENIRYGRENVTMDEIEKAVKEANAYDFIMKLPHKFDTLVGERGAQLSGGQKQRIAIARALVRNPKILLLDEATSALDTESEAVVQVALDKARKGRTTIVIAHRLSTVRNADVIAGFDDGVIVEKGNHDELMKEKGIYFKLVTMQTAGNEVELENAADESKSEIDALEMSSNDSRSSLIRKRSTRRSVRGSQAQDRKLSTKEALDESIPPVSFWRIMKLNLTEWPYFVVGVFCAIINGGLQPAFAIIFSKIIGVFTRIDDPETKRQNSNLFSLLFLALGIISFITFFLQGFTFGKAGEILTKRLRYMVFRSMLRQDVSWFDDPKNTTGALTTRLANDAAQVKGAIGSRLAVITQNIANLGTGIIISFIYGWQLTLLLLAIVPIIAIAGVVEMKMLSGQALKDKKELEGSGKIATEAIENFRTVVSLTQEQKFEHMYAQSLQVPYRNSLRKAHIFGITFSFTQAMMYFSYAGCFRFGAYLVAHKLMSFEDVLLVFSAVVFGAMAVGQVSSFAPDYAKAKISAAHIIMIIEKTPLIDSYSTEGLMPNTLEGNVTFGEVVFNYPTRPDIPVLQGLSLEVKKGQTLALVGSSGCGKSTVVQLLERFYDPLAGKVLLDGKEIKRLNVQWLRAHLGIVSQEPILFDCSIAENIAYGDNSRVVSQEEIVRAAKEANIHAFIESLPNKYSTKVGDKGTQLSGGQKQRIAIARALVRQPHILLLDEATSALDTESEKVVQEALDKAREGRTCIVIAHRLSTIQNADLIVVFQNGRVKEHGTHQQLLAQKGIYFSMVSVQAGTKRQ

Compound: COc1cc2c(cc1OC)CN(CCc1ccc(NC(=O)c3cccc4c(=O)c5cccc(OC)c5[nH]c34)cc1)CC2 [elacridar]
- concentrations inhibiting both drug transport and ATPase activity of ABCB1 (ABCB1): sub-micromolar concentrations

Compound: COc1cc2c(cc1OC)CN(CCc1ccc(NC(=O)c3cc(OC)c(OC)cc3NC(=O)c3cnc4ccccc4c3)cc1)CC2 [tariquidar]
- concentrations inhibiting both drug transport and ATPase activity of ABCB1 (ABCB1): sub-micromolar concentrations

Compound: O[C@@H](COc1cccc2ncccc12)CN1CCN([C@@H]2c3ccccc3[C@@H]3[C@H](c4ccccc42)C3(F)F)CC1 [zosuquidar]
- concentrations inhibiting both drug transport and ATPase activity of ABCB1 (ABCB1): sub-micromolar concentrations

Compound: benzoporphyrin derivative [BPD]
- further reduction of ATPase activity of ABCB1 by light activation (human ABCB1 [1]; +hv 690 nm, 0.05 J/cm2, 50 mW/cm2 versus −hv, stated jointly for ABCB1 and ABCG2): up to 12 fold
- IC50 (human ABCB1 [1]; read-out: IC50 for ATPase activity of ABCB1, light activation (+hv) 690 nm, 0.05 J/cm2, 50 mW/cm2, membrane vesicles): 700 ± 100 nM
- reduction of ATPase activity of ABCB1 in nanodiscs (human ABCB1 [2]; absence of light activation): 51.7 ± 5.3%
- reduction of ATPase activity of ABCB1 in nanodiscs (human ABCB1 [2]; light activation 690 nm, 0.05 J/cm2, 50 mW/cm2): 97.3 ± 1.3%
- reduction of monomeric ABCB1 band intensity (human ABCB1 [3]; [7]): 9.1 fold
- BPD concentration at which ABCB1 aggregation bands became evident (human ABCB1 [3]; 0.5 J/cm2, 690 nm): higher than 0.5 μM
- band corresponding to monomeric ABCB1 (human ABCB1 [3]; [8]): disappeared
- intensity of protein band of monomeric (non-aggregated) ABCB1 (human ABCB1 [3]; BPD alone 20 μM, no light): did not alter
- reduction of monomeric ABCG2 band intensity (human ABCG2 [4]; [7]): 5.4 fold
- BPD concentration at which ABCG2 aggregation bands became evident (human ABCG2 [4]; 0.5 J/cm2, 690 nm): higher than 0.5 μM
- band corresponding to monomeric ABCG2 (human ABCG2 [4]; [8]): disappeared
- intensity of protein band of monomeric (non-aggregated) ABCG2 (human ABCG2 [4]; BPD alone 20 μM, no light): did not alter
- IC50 (human ABCG2 [5]): 800 ± 100 nM
- disappearance of protein band corresponding to monomeric ABCB1 in nanodiscs (human ABCB1 [6]; 50 mW/cm2, 0.5 J/cm2): 49.0 ± 2.6%
- disappearance of protein band corresponding to monomeric ABCB1 in nanodiscs (human ABCB1 [6]; 50 mW/cm2, 5 J/cm2): 88.0 ± 3.5%
